This is an account of results in ChEMBL document CHEMBL1131724, “The structure-based design and synthesis of selective inhibitors of Trypanosoma cruzi dihydrofolate reductase” (Bioorg Med Chem Lett, 1999).

Test [1] in a line: In vitro activity against the amastigote stage of the parasite cultured in mouse fibroblasts (L-6 cells). Format: functional, cell-based. A digest of the protocol:
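L-6 mouse fibroblasts seeded, infected next day with trypomastigote T. cruzi expressing beta-galactosidase; after two days medium replaced with serial drug dilutions; four-day incubation; chlorophenol red beta-D-galactopyranoside substrate added, absorbance read at 540 nm 2-6 h later to quantify parasite growth; IC50 determined.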

Test [2] can be described thus: Selectivity for Trypanosoma cruzi dihydrofolate reductase compared to human dihydrofolate reductase.
The next test has as its target T1, Dihydrofolate reductase (Homo sapiens, UniProt P00374).
T1 sequence (P00374 whole entry): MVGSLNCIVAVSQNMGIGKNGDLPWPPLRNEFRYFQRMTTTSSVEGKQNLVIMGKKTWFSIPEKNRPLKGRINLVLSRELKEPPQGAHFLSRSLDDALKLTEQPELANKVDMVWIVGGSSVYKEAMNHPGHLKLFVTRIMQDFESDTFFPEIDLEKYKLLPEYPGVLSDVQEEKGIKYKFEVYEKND
Kind of test: Inhibitory activity against dihydrofolate reductase in humans.

By IC50 is commonly meant the concentration that inhibits the measured activity by half. As usually defined, the Ki is a measure of affinity in units of concentration, obtained from inhibition or displacement. The low end stands for tighter binding, the high end for weaker binding. `CCOC(=O)CCCCCN(Cc1cnc2nc(N)nc(N)c2n1)c1ccc(C(=O)NC(CCC(=O)OCC)C(=O)OCC)cc1` (stereo not given): in test [1], the IC50 was found to be 53.5 µM. The Selectivity in test [2] turned out to be 8.71. The molecule also yielded an inhibitory constant (Ki) on Dihydrofolate reductase of 0.485 µM.

On to `CCOC(=O)CCCCN(Cc1cnc2nc(N)nc(N)c2n1)c1ccc(C(=O)NC(CCC(=O)OCC)C(=O)OCC)cc1` (stereo not given), for which, in test [1], half-maximal inhibition (IC50) was put at 38.8 µM. This molecule displayed a Selectivity in test [2] of 9.9. In addition, at Dihydrofolate reductase, the inhibition constant Ki was 0.453 µM.

Molecule `CCOC(=O)CCCN(Cc1cnc2nc(N)nc(N)c2n1)c1ccc(C(=O)NC(CCC(=O)OCC)C(=O)OCC)cc1` (stereo not given) registered an IC50 in test [1] of 61 µM.

Regarding `Nc1nc(N)c2nc(CN(CCCCC(=O)O)c3ccc(C(=O)NC(CCC(=O)O)C(=O)O)cc3)cnc2n1` (stereo not given), the IC50 in test [1] is more than 167 µM. Moreover, the Selectivity in test [2] was 11.1. The molecule also came in with a Ki at Dihydrofolate reductase of 0.00145 µM.

In the case of `CN(Cc1cnc2nc(N)nc(N)c2n1)c1ccc(C(=O)N[C@@H](CCC(=O)O)C(=O)O)cc1` [METHOTREXATE], the IC50 in test [1] was 9.2 µM.

`Nc1nc(N)c2nc(CN(CCCCCC(=O)O)c3ccc(C(=O)NC(CCC(=O)O)C(=O)O)cc3)cnc2n1` (stereo not given) showed an IC50 in test [1] of 11.5 µM. The same molecule had a Selectivity in test [2] of 8.9. At Dihydrofolate reductase, this molecule returned a Ki of 0.00163 µM.

In test [1], `Nc1nc(N)c2nc(CN(CCCC(=O)O)c3ccc(C(=O)NC(CCC(=O)O)C(=O)O)cc3)cnc2n1` (stereo not given) registered an IC50 of more than 171 µM.
